According to ChEMBL document CHEMBL1157359, “Binding of ceftobiprole and comparators to the penicillin-binding proteins of Escherichia coli, Pseudomonas aeruginosa, Staphylococcus aureus, and Streptococcus pneumoniae” (Antimicrob Agents Chemother, 2007):
Converted amounts (≈) assume the structure as drawn.

Columns and labels:
[1] = Inhibition of bocillin FL binding to Escherichia coli MC4100 penicillin-binding protein 3
Procedure, shortened: (§1)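 Isolated E. coli MC4100 PBPs were competed with 10 drug concentrations from 0.016 μg/ml to 8 μg/ml, then labeled with Bocillin FL. Fluorescent PBP bands were imaged. IC50 is the concentration giving 50% inhibition of Bocillin FL binding to each PBP relative to a no-drug control.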

[2] = Inhibition of bocillin FL binding to penicillin-resistant Streptococcus pneumoniae OC 8819 penicillin-binding protein 1a
Procedure, shortened: (§2)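 Whole S. pneumoniae cells were used rather than isolated membranes. Cells were competed with drug and then labeled with Bocillin FL, and PBP bands were visualized by fluorescence imaging. IC50 is the drug concentration that inhibits Bocillin FL binding to each PBP by 50% relative to a no-drug control.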

[3] = Inhibition of bocillin FL binding to Pseudomonas aeruginosa PAO1 penicillin-binding protein 4
Procedure, shortened: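 P. aeruginosa PAO1 PBPs were isolated and competed with 10 drug concentrations from 0.06 μg/ml to 32 μg/ml before Bocillin FL labeling. Bands were detected by fluorescence imaging. IC50 was taken as 50% inhibition of Bocillin FL binding versus the no-drug sample.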

[4] = Inhibition of bocillin FL binding to penicillin-resistant Streptococcus pneumoniae OC 8819 penicillin-binding protein 3; procedure, shortened: as §2
[5] = test system: Staphylococcus aureus; assay: Antibacterial activity against methicillin-susceptible Staphylococcus aureus ATCC 29213 by CLSI method; type: functional
[6] = Inhibition of bocillin FL binding to penicillin-susceptible Streptococcus pneumoniae OC 8865 penicillin-binding protein 2x; procedure, shortened: as §2
[7] = biological target: T1, MecA (Staphylococcus aureus, UniProt Q7DHH4); assay: Inhibition of bocillin FL binding to methicillin-resistant Staphylococcus aureus OC 3726 penicillin-binding protein 2a
T1 sequence (Q7DHH4 whole entry): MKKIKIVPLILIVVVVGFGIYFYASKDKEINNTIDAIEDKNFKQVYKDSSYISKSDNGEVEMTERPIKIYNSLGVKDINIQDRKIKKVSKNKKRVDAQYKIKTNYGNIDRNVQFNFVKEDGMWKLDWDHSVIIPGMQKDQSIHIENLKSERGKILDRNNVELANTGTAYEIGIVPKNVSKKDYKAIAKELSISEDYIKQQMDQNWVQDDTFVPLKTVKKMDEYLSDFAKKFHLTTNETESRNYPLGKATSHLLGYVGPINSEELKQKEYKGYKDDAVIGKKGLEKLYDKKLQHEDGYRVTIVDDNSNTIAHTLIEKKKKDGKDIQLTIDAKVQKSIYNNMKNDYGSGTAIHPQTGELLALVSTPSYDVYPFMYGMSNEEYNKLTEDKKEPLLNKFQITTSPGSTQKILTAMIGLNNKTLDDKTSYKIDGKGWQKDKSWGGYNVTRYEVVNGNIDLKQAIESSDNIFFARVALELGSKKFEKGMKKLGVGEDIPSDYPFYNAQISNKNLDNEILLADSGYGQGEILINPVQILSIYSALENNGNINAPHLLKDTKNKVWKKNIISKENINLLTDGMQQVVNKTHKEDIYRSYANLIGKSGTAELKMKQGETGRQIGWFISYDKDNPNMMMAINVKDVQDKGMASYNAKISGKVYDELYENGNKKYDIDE
Procedure, shortened: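 OC 3726 membranes were first preincubated with 1 mg/ml clavulanic acid to saturate all PBPs except PBP2a. Drug was then added (0.16 μg/ml to 50 μg/ml), followed by Bocillin FL labeling and fluorescence imaging. IC50 is 50% inhibition of PBP2a labeling compared with the no-drug (0 μg/ml) sample.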

[8] = Inhibition of bocillin FL binding to penicillin-susceptible Streptococcus pneumoniae OC 8865 penicillin-binding protein 3; procedure, shortened: as §2
[9] = test system: Staphylococcus aureus; assay: Antibacterial activity against methicillin-resistant Staphylococcus aureus OC 3726 by CLSI method; type: functional
[10] = Inhibition of bocillin FL binding to Escherichia coli MC4100 penicillin-binding protein 6; procedure, shortened: as §1
[11] = biological target: T2, Cell shape peptidoglycan synthetase penicillin-binding protein 2 (Escherichia coli, UniProt Q2TL65); assay: Inhibition of bocillin FL binding to Escherichia coli MC4100 penicillin-binding protein 2
T2 sequence (Q2TL65 whole entry): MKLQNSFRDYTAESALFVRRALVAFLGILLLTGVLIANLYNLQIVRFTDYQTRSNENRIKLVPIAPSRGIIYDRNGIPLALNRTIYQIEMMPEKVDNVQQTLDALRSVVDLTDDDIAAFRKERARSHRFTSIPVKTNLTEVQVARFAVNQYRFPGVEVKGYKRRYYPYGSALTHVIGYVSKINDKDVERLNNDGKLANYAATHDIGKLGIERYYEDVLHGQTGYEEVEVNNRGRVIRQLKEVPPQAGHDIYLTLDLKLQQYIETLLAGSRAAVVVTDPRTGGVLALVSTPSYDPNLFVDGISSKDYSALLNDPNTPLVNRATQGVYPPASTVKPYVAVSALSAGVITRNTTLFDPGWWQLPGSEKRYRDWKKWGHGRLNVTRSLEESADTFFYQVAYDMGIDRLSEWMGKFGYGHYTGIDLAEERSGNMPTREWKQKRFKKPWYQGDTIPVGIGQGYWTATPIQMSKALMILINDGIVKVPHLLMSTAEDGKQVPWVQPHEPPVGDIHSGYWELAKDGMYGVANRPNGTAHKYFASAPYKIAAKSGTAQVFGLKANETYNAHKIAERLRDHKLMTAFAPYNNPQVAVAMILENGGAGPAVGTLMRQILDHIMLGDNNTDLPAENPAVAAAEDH
Procedure, shortened: (§3)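 Isolated E. coli MC4100 PBPs; competition with drug at 10 concentrations, 0.016 μg/ml to 8 μg/ml, then Bocillin FL labeling. Gel bands visualized by imaging. IC50 is the concentration giving 50% inhibition of Bocillin FL binding relative to a no-drug control.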

[12] = Inhibition of bocillin FL binding to Escherichia coli MC4100 penicillin-binding protein 1b; procedure, shortened: as §1
[13] = test system: Streptococcus pneumoniae; assay: Antibacterial activity against penicillin-susceptible Streptococcus pneumoniae OC 8865 by CLSI method; type: functional
[14] = Inhibition of bocillin FL binding to Escherichia coli MC4100 penicillin-binding protein 1a; procedure, shortened: as §3
[15] = test system: Escherichia coli; assay: Antibacterial activity against Escherichia coli MC4100 by CLSI method; type: functional
[16] = Inhibition of bocillin FL binding to Escherichia coli MC4100 penicillin-binding protein 4; procedure, shortened: as §1
[17] = Inhibition of bocillin FL binding to penicillin-resistant Streptococcus pneumoniae OC 8819 penicillin-binding protein 2a; procedure, shortened: as §2
[18] = Inhibition of bocillin FL binding to Escherichia coli MC4100 penicillin-binding protein 5; procedure, shortened: as §1

Nc1nc(/C(=N/O)C(=O)N[C@@H]2C(=O)N3C(C(=O)O)=C(/C=C4\CCN([C@@H]5CCNC5)C4=O)CS[C@H]23)ns1 [CEFTOBIPROLE]
IC50 [1]: 0.2 µg/mL (≈ 0.374 µM) | IC50 [2]: 0.1 µg/mL (≈ 0.187 µM) | IC50 [3]: 0.2 µg/mL (≈ 0.374 µM) | IC50 [4]: 0.01 µg/mL (≈ 0.0187 µM) | MIC [5]: 0.25 µg/mL (≈ 0.468 µM) | IC50 [6]: 0.01 µg/mL (≈ 0.0187 µM) | IC50 [7]: 1680 nM | IC50 [8]: 0.02 µg/mL (≈ 0.0374 µM) | MIC [9]: 2 µg/mL (≈ 3.74 µM) | IC50 [10]: 3 µg/mL (≈ 5.61 µM) | IC50 [11]: 374 nM | IC50 [12]: 8 µg/mL (≈ 15 µM) | MIC [13]: 0.008 µg/mL (≈ 0.015 µM) | IC50 [14]: 0.3 µg/mL (≈ 0.561 µM) | MIC [15]: 0.03 µg/mL (≈ 0.0561 µM) | IC50 [16]: 0.5 µg/mL (≈ 0.935 µM) | IC50 [17]: 0.1 µg/mL (≈ 0.187 µM) | IC50 [18]: > 8 µg/mL

CC(C)(O/N=C(\C(=O)N[C@@H]1C(=O)N2C(C(=O)[O-])=C(C[n+]3ccccc3)CS[C@H]12)c1csc(N)n1)C(=O)O [CEFTAZIDIME]
IC50 [1]: 0.07 µg/mL (≈ 0.128 µM) | IC50 [3]: 2 µg/mL (≈ 3.66 µM) | IC50 [7]: > 91500 nM | MIC [9]: > 128 µg/mL | IC50 [10]: > 4 µg/mL | IC50 [11]: 7320 nM | IC50 [12]: 1.1 µg/mL (≈ 2.01 µM) | IC50 [14]: 1.1 µg/mL (≈ 2.01 µM) | MIC [15]: 0.12 µg/mL (≈ 0.22 µM) | IC50 [16]: > 4 µg/mL | IC50 [18]: > 4 µg/mL

CO/N=C(\C(=O)N[C@@H]1C(=O)N2C(C(=O)O)=C(CSc3nc(=O)c(O)nn3C)CS[C@H]12)c1csc(N)n1 (stereo in doubt) [CEFTRIAXONE]
IC50 [1]: < 0.01 µg/mL | IC50 [2]: 0.02 µg/mL (≈ 0.0361 µM) | IC50 [4]: 0.01 µg/mL (≈ 0.018 µM) | MIC [5]: 2 µg/mL (≈ 3.61 µM) | IC50 [6]: 0.03 µg/mL (≈ 0.0541 µM) | IC50 [7]: > 90200 nM | IC50 [8]: 0.02 µg/mL (≈ 0.0361 µM) | MIC [9]: > 64 µg/mL | IC50 [10]: > 8 µg/mL | IC50 [11]: 361 nM | IC50 [12]: 0.5 µg/mL (≈ 0.902 µM) | MIC [13]: 0.03 µg/mL (≈ 0.0541 µM) | IC50 [14]: 0.2 µg/mL (≈ 0.361 µM) | MIC [15]: 0.06 µg/mL (≈ 0.108 µM) | IC50 [16]: 0.4 µg/mL (≈ 0.721 µM) | IC50 [17]: 0.5 µg/mL (≈ 0.902 µM) | IC50 [18]: 6 µg/mL (≈ 10.8 µM)
